A selection: hits, their analogues and other compounds. The true share with any hit is near 3.1%.
F508del corr: CFTR F508del correction in bronchial cells | CFBE cells, YFP halide quenching; stimulated with forskolin plus potentiator P3; % fluorescence drop versus neutral controls | activity (quench increase), % at 7.58 µM | 0.36% of 350,000 active | AID 720511;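 active means mean added fluorescence quench of at least 8% versus neutral control, with both replicates also reaching 8%; inconclusive means only one of the mean or replicate conditions met; inactive means mean below 8% and not both replicates reaching 8%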;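 further: cells transiently co-express mutant CFTR-F508del with the halide-sensitive YFP; corrector assay measuring rescue of mutant channel to the surface after 24 h compound exposure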
HIV Env fusion: inhibitors of HIV Env-mediated cell fusion | inhibition, % at 12.3 µM | HeLa-JRFL Env/CEM21 cell fusion, luciferase | 1.1% of 360,000 active;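 active means mean replicate inhibition score of at least 50 and every replicate individually at or above 50; inconclusive means only one of the two criteria met; inactive means mean below 50 and not all replicates reaching 50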;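 further: 0% = plate neutral controls and 100% = maraviroc near 300 nM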
miR-122 sensor: miR-122 inhibition in Huh7 cells. Huh7 miR-122 Renilla luciferase sensor, 48 h; neutral wells = 0, positive control = 100. activation (reporter increase), % at 12.5 µM. 0.3% of 340,000 active. AID 602342;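 active means mean replicate activation score at least 90 and every replicate individually at or above 90; inconclusive means only one of the two criteria met; inactive means neither criterion met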;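 further: higher luciferase means less miR-122 activity so hits act as miR-122 inhibitors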
Cneo AK release: causes C. neoformans cell lysis. adenylate kinase release luminescence, 4 h; normalised: neutral wells 0, clomiphene wells 100. lysis activity, % at 15 µM. 0.2% of 360,000 active. AID 651654;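 active means mean lysis activity across replicates of at least 80%, whatever share of replicates individually reach that level; inactive means mean lysis activity below 80%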
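Material: C. neoformans cells; Schedule: 4 h static compound exposure, 37 °C, read 1 h post-reagent; Measured by: adenylate kinase release luminescence; Read-out: signal increase indicating cell lysis; Controls: Clomiphene as positive lysis control.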
INS-1E GSIS act: primary screen for activators of insulin secretion dependent on glucose, INS-1E cells, GLuc reporter luminescence. INS-1E GLuc reporter insulin secretion, 2-3 h. activation, % at 16.6 µM. 0.61% of 370,000 active;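 active means lowest replicate activation of at least 40%, so every replicate reaches that level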;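 further: 0% = median of neutral control wells and 100% = median of IBMX positive control wells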
rRNA inh HTS: inhibits bacterial ribosomal RNA function over humanized ribosomes; 1.6% of 350,000 active; AID 720706; GFP signal change (wild-type ribosome), % (test concentration not listed); E. coli WT GFP vs humanized-ribosome RFP mutants, fluorescence, 24 h; active compounds read low; DMSO median 0, no signal -100;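 active means significant combined selectivity score with lowered wild-type GFP, culture density cut under 30%, mutant RFP and density less affected; inactive means any of these conditions unmet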
* = called active by the depositor; i = inactive; ? = inconclusive; nt = not tested or not shown; ! = not active in a repeat; [ ] = remark or other dose.

SMILES	F508del corr	HIV Env fusion	miR-122 sensor	Cneo AK release	INS-1E GSIS act	rRNA inh HTS
CCCC(=O)Nc1ccc2c(c1)C(=O)N(C)C[C@H](OC)[C@@H](C)CN(C(=O)c1ccncc1)[C@H](C)CO2	1	3[16.7 µM]	nt	6	4	1
CNC[C@H]1Oc2ccc(NS(=O)(=O)c3c(C)noc3C)cc2C(=O)N([C@@H](C)CO)C[C@@H]1C	-4	-3[16.7 µM]	-17[16.7 µM]	8	12	1
CCOc1ccccc1NC(=O)CC1SC(=N)N(c2ccccc2)C1=O (centres undefined)	15*	7	nt	nt	-2	20
O=C(COC(=O)CNC(=O)c1ccc(Cl)cc1)Nc1ccc(Cl)cn1	2	nt	-3	0	18	3
O=C(C[N+]1(CC#Cc2ccccc2)CCOCC1)c1ccc(Cl)cc1	-3	-6	nt	nt	0	-24*
CC(CCc1ccccc1)NC(=O)CN(C)Cc1ccccc1F (centres undefined)	2	16	3	5	-22	-29*
Cc1csc2c(N3CCN(C(=S)Nc4ccc(F)cc4F)CC3)ncnc12	nt	13	2	-4	-38	-26*
Cc1cccc2nc(-c3ccco3)c(Nc3ccc4c(c3)OCO4)n12	2	27	-1	-3	8	-4
COc1ccc(C2N(S(=O)(=O)c3ccc(C)cc3)CCN2S(=O)(=O)c2ccc(C)cc2)cc1	nt	105*	4	2	2	-1
CCCNC1=C(N(C(C)=O)c2cccc(F)c2)C(=O)c2ccccc2C1=O	nt	78*	-22	-2	-25	-17
COc1cccc(NC(=O)c2oc3ccc(S(=O)(=O)N4CCOCC4)cc3c2C)c1	2	-10	nt	nt	10	-13
C[C@H]1CN([C@@H](C)CO)C(=O)Cc2cc(NC(=O)Cc3ccccc3)ccc2O[C@@H]1CN(C)CC1CC1	-1	23[16.7 µM]	-6[16.7 µM]	6	9	3
O=C(NNc1ccc([N+](=O)[O-])cc1[N+](=O)[O-])C1C2CCCCC21 (centres undefined)	nt	-5	nt	nt	7	5
COc1ccc(S(=O)(=O)Nc2ccc(C(F)(F)F)cc2)cc1OC	nt	-17	128*	0	nt	nt
COC(=O)C1CCN(C(=O)c2ccc(SC)cc2OC)CC1	nt	5	15	-6	nt	nt
c1ccc(CSc2nnc(Cc3ccccc3)o2)cc1	2	-1	nt	nt	-7	-31*
Cc1cc2oc(C(=O)N3CCN(CCc4ccccn4)CC3)c(C)c2cc1C	-1	-6	-7	2	12	-28*
C[C@H](CO)N1C[C@H](C)[C@H](CN(C)Cc2ccc(Cl)c(Cl)c2)OCCCC[C@H](C)Oc2ccc(NS(=O)(=O)c3ccc(F)cc3)cc2C1=O	5	88*[16.7 µM]	-8[16.7 µM]	2	-12	1
COc1ccc(-c2ccc3c(c2)C2CC3CCN2C(=O)C(C)(C)C)cc1 (centres undefined)	0	-42	0	-2	-11	-30*
CC(=O)N1CCN(S(=O)(=O)c2ccc(C)cc2)C1c1ccc(N(C)C)cc1 (centres undefined)	nt	-16	-17	0	nt	nt
Cc1ccc(NC2=C(Cl)C(=O)OC2OC(=O)c2ccco2)c(C)c1 (centres undefined)	nt	-25	-3	-2	nt	nt
C[C@H](CO)N1C[C@H](C)[C@@H](CN(C)C(=O)Nc2ccc(C(F)(F)F)cc2)OCCCC[C@H](C)Oc2ccc(NC(=O)C3CCCCC3)cc2C1=O	-1	14[16.7 µM]	3[16.7 µM]	1	8	-3
CCNc1nc(CC)nc2c1oc1ccccc12	nt	-26	6	nt	81*	nt
Cc1cc(Cl)n2ncc(-c3ccccc3)c2n1	-1	-96	-5	-11	11	-33*
C[C@H](CO)N1C[C@H](C)[C@H](CN(C)S(=O)(=O)c2cn(C)cn2)Oc2c(NS(=O)(=O)c3ccccc3)cccc2C1=O	-3	-7[16.7 µM]	-1[16.7 µM]	-2	47	2
SMILES	F508del corr	HIV Env fusion	miR-122 sensor	Cneo AK release	INS-1E GSIS act	rRNA inh HTS
CN(CCCC(=O)O)c1ccc(N=Nc2ccc([N+](=O)[O-])cc2)cc1	-1	-55	nt	nt	-3	-31*
C[C@@H]1CN([C@@H](C)CO)C(=O)c2c(c3ccccc3n2C)-c2ccccc2CO[C@H]1CN(C)C(=O)Cc1ccccc1	-1	37[16.7 µM]	nt	0	-19	-6
CC=Cc1ccc2n(c1=O)C[C@H]1[C@H](CO)[C@@H](C(=O)N3CCc4ccccc4C3)N(C(=O)C3CC3)[C@@H]21 (mixture of isomers)	nt	23[16.7 µM]	nt	90*	4	2
CC(C)C(=O)Nc1ncc(Cc2ccc(Cl)cc2)s1	-2	-2	nt	nt	1	-28*
COc1ccc([C@@H]2[C@@H]3C(=O)N(C(C)(C)C)C(=O)[C@@H]3[C@]3(Cc4ccccc4)C(=O)N(c4cccc(F)c4)C(=O)N23)cc1	1	45	0	0	-1	4
COc1ccc(-c2cn(CC[C@@H]3CC[C@@H](N)[C@H](CO)O3)nn2)cc1	1	-10[16.7 µM]	nt	-3	5	-2
Cc1cc(C)c2nc(C(F)(F)F)nc(N3CCN(C(=O)c4ccco4)CC3)c2c1	nt	73*	-6	2	nt	nt
CCCn1c(SCC(=O)Nc2nc3ccccc3s2)nc2c1c(=O)n(C)c(=O)n2C	nt	64*	-1	-1	nt	nt
Cc1onc(-c2ccccc2)c1C(=O)NC(=S)NNC(=O)c1cc(-c2ccc(F)cc2)n[nH]1	5	-11	-3	5	24	-33*
CCCNC(=O)C[C@H]1CC[C@H]2[C@@H](COC[C@H](O)CN2C(=O)c2cc(Cl)cc(Cl)c2)O1	-1	nt	7[16.7 µM]	4	-10	0
COc1cc2ccccc2cc1C(=O)Nc1ccc2oc(=O)ccc2c1	2	1	-3	-3	156*	11
C=CCN(Cc1ccc(OC)c(OC)c1)C(=O)N1CCOCC1	0	-3	-4	3	53*	8
CC(C)NC(=O)N(C)C[C@H]1Oc2ccc(NS(C)(=O)=O)cc2CC(=O)N([C@H](C)CO)C[C@@H]1C	-1	nt	-5[16.7 µM]	-2	16	5
C/C(=N\NC(=O)c1cc(C)nc2ccccc12)c1ccccn1	2	61*	nt	4	-11	-24*
CCN(CC(O)CON=C1c2ccccc2-c2ccccc21)S(=O)(=O)c1ccc(C)cc1 (centres undefined)	nt	79*	-6	5	-35	nt
Fc1ccccc1-c1ccc(C2[C@@H]3CN(Cc4ccccc4)C[C@H]2N3)cc1 (some centres undefined)	0	nt	nt	nt	47*!	-59
COc1ccccc1NS(=O)(=O)c1cc(NC(=O)c2cccs2)ccc1N1CCOCC1	-3	-137	112*	nt	0	-15

Source: PubChem
